# Laboratory results reported in ChEMBL document CHEMBL1145530, “Synthesis and evaluation of isosteres of N-methyl indolo[3,2-b]-quinoline (cryptolepine) as new antiinfective agents” (Bioorg Med Chem, 2007).
# Activity calls are given as the source filed them. The rule behind the calls is not given here.
# Assays:
# Candida albicans = test: Antifungal activity against Candida albicans ATCC 90028; type: functional
# In short: (§1)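 Broth microdilution following modified NCCLS methods, Franzblau variant for M. intracellulare. DMSO samples serially diluted in saline and tested in duplicate. Inoculum set by 0.5 McFarland. Media: C. albicans SDB or RPMI 1640; C. neoformans SDB; A. fumigatus YM broth (MIC) or RPMI-1640 + 5% Alamar Blue (IC50); M. intracellulare 7H9/OADC + 5% Alamar Blue. Top final concentration 20 µg/mL.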
# Cryptococcus neoformans = test: Antifungal activity against Cryptococcus neoformans ATCC 90113; type: functional, organism-based; in short: as §1
# Aspergillus fumigatus = test: Antifungal activity against Aspergillus fumigatus ATCC 90906; type: functional, organism-based; details: for MIC: in the assay text read “Antifungal” for “Antibacterial”; in short: as §1
# [1] = system: Mycobacterium intracellulare; test: Antibacterial activity against Mycobacterium intracellular ATCC 23068; type: functional, organism-based; in short: as §1
# Leishmania donovani = test: Antileishmanial activity against Leishmania donovani promastigotes; type: functional, organism-based
# In short: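 L. donovani promastigotes from a 3-day culture in RPMI 1640 with 10% FCS, diluted to 5×10^5/mL. Drug dilutions made directly in the cell suspension. 48 h at 26 °C. Growth measured by Alamar Blue fluorescence at 544/590 nm. IC50 and IC90 from percent growth versus concentration.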
# Plasmodium falciparum [2] = test: Anti-infective activity against Plasmodium falciparum D6 infected red blood cells up to 4.76 ug/mL; type: functional
# Plasmodium falciparum [3] = test: Anti-infective activity against Plasmodium falciparum W2 in erythrocytes up to 4.76 ug/mL; type: functional, organism-based
# Vero = test: Cytotoxicity against Vero cells; type: cell-based; details: Chlorocebus sabaeus
# In short: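 VERO monkey kidney […] seeded at 25,000 cells/well and grown 24 h, then exposed to compound for 48 h, highest concentration 23.8 µg/ml. Viability by neutral red uptake. IC50 from growth-inhibition curves. DMSO as vehicle control.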
# [4] = Anti-infective activity against Plasmodium falciparum D6 infected red blood cells; type: functional
# Plasmodium falciparum [5] = test: Anti-infective activity against Plasmodium falciparum W2 in erythrocytes; type: functional, organism-based
MIC (Candida albicans),MIC (Cryptococcus neoformans),MIC (Aspergillus fumigatus),IC50 [1],IC50 (Leishmania donovani),IC50 [4],IC50 (Plasmodium falciparum [5]),IC50 (Cryptococcus neoformans),IC50 (Aspergillus fumigatus),Compound,Activity (Plasmodium falciparum [2]),Activity (Plasmodium falciparum [3]),IC50 (Vero)
> 20 µg/mL,> 20 µg/mL,> 20 µg/mL,> 20 µg/mL,40 µg/mL,–,–,–,–,C[n+]1c2ccc(C(N)=O)cc2cc2sc3ccccc3c21.[I-],inactive,inactive,> 23.8 µg/mL
> 20 µg/mL,> 20 µg/mL,10 µg/mL,20 µg/mL,0.39 µg/mL,–,4.5 µg/mL,–,–,C[n+]1c2ccc(C(=O)O)cc2cc2sc3ccccc3c21.[I-],inactive,–,7 µg/mL
> 20 µg/mL,–,20 µg/mL,> 20 µg/mL,0.6 µg/mL,0.74 µg/mL,0.74 µg/mL,8 µg/mL,–,COc1ccc2c(c1)cc1sc3ccccc3c1[n+]2C.[I-],–,–,> 23.8 µg/mL
> 20 µg/mL,> 20 µg/mL,> 20 µg/mL,> 20 µg/mL,–,1.5 µg/mL,1.2 µg/mL,–,–,C[n+]1cccc2sc3ccccc3c21.[I-],–,–,> 23.8 µg/mL
> 20 µg/mL,> 20 µg/mL,20 µg/mL,> 20 µg/mL,2.6 µg/mL,–,–,–,–,C[n+]1c2ccc(C#N)cc2cc2sc3ccccc3c21.[I-],inactive,inactive,> 23.8 µg/mL
–,–,> 20 µg/mL,> 20 µg/mL,0.35 µg/mL,1.6 µg/mL,2 µg/mL,–,–,C[n+]1c2ccccc2cc2sc3ccccc3c21.[I-],–,–,> 23.8 µg/mL
> 20 µg/mL,> 20 µg/mL,> 20 µg/mL,> 20 µg/mL,> 40 µg/mL,0.4 µg/mL,0.46 µg/mL,–,–,C[n+]1cccc2sc3ccc([N+](=O)[O-])cc3c21.[I-],–,–,> 23.8 µg/mL
> 20 µg/mL,> 20 µg/mL,> 20 µg/mL,15 µg/mL,3 µg/mL,0.18 µg/mL,0.2 µg/mL,–,–,CN(C)c1ccc2sc3ccc[n+](C)c3c2c1,–,–,> 23.8 µg/mL
2 µg/mL,15 µg/mL,4 µg/mL,> 20 µg/mL,0.42 µg/mL,4 µg/mL,2.8 µg/mL,–,–,C[n+]1c2ccc(Cl)cc2cc2sc3ccccc3c21.[I-],–,–,> 23.8 µg/mL

# Further lines, the compound ahead of its results:
Compound,MIC (Candida albicans),MIC (Cryptococcus neoformans),MIC (Aspergillus fumigatus),IC50 [1],IC50 (Leishmania donovani),IC50 [4],IC50 (Plasmodium falciparum [5]),IC50 (Cryptococcus neoformans),IC50 (Aspergillus fumigatus),Activity (Plasmodium falciparum [2]),Activity (Plasmodium falciparum [3]),IC50 (Vero)
[I-].c1ccc(CCCCC[n+]2cccc3sc4ccccc4c32)cc1,> 20 µg/mL,20 µg/mL,20 µg/mL,1.5 µg/mL,1.2 µg/mL,0.27 µg/mL,0.22 µg/mL,–,–,–,–,20 µg/mL
O=C(O)c1cn(C2CC2)c2cc(N3CCNCC3)c(F)cc2c1=O [CIPROFLOXACIN],–,–,–,0.35 µg/mL,–,–,–,–,–,–,–,–
C[n+]1c2ccccc2cc2oc3ccccc3c21.[I-],> 20 µg/mL,> 20 µg/mL,–,> 20 µg/mL,2.2 µg/mL,0.28 µg/mL,0.28 µg/mL,–,15 µg/mL,–,–,> 23.8 µg/mL
C[C@@H]1CC[C@H]2[C@@H](C)C(=O)O[C@@H]3O[C@@]4(C)CC[C@@H]1[C@]32OO4 [ARTEMISININ],–,–,–,–,–,0.02 µg/mL,0.02 µg/mL,–,–,–,–,> 4.7 µg/mL
N=C(N)c1ccc(OCCCCCOc2ccc(C(=N)N)cc2)cc1 [PENTAMIDINE],–,–,–,–,0.7 µg/mL,–,–,–,–,–,–,–
C[n+]1c2ccccc2cc2[nH]c3ccccc3c21.[I-] [CRYPTOLEPTINE IODIDE],2 µg/mL,–,> 20 µg/mL,15 µg/mL,0.23 µg/mL,0.18 µg/mL,0.35 µg/mL,–,–,–,–,3.2 µg/mL
C[C@@H]1[C@H](O)[C@@H](C)/C=C/C=C/C=C/C=C/C=C/C=C/C=C/[C@H](O[C@@H]2O[C@H](C)[C@@H](O)[C@H](N)[C@@H]2O)C[C@@H]2O[C@](O)(C[C@@H](O)C[C@@H](O)[C@H](O)CC[C@@H](O)C[C@@H](O)CC(=O)O[C@H]1C)C[C@H](O)[C@H]2C(=O)O [AMPHOTERICIN B],0.25 µg/mL,0.95 µg/mL,–,–,–,–,–,–,0.85 µg/mL,–,–,–
CCN(CC)CCCC(C)Nc1ccnc2cc(Cl)ccc12 (centres undefined) [CHLOROQUINE],–,–,–,–,–,0.02 µg/mL,–,–,–,–,–,> 4.7 µg/mL
C[n+]1c2ccccc2cc2sc3ccccc3c21.O=S(=O)([O-])C(F)(F)F,10 µg/mL,> 20 µg/mL,–,15 µg/mL,0.27 µg/mL,0.34 µg/mL,0.3 µg/mL,–,6.5 µg/mL,–,–,> 23.8 µg/mL
C[n+]1c2c(cc3ccccc31)Cc1ccccc1-2.[I-],> 20 µg/mL,> 20 µg/mL,> 20 µg/mL,> 20 µg/mL,–,–,–,–,–,–,–,–
